From PubChem
In the library only some 1.1% were active in any assay of this set; here they are far more common.
CAL PDZ FP-1 = CAL PDZ (human) peptide binding inhibition | inhibition, % at 24.9 µM | AID 602252 | 300,000 compounds, 0.92% hits | purified CAL PDZ, TMR-peptide fluorescence polarization, 1 h;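 active means mean inhibition of at least 30% with at least half of replicates also reaching 30%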;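 further: 0% = DMSO neutral control and 100% = excess unlabeled competitor peptide PRC23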
Keap1 Nrf2 FP = inhibitors of human Keap1-Nrf2 protein-protein interaction. Q14145. Keap1 Kelch-Nrf2 peptide fluorescence polarization, 1536-well. inhibition, % at 9.4 µM. 340,000 compounds, 0.15% hits. AID 504523; in the data active means inhibition above about 12%;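 further: human Keap1 Kelch domain with fluorescein labeled Nrf2 9mer peptide probe; 0% = neutral control wells and 100% = peptide positive control; higher means more block of Keap1 binding to Nrf2 peptide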
Target sequence (Q14145 whole entry, looked up, the tested form may be a part): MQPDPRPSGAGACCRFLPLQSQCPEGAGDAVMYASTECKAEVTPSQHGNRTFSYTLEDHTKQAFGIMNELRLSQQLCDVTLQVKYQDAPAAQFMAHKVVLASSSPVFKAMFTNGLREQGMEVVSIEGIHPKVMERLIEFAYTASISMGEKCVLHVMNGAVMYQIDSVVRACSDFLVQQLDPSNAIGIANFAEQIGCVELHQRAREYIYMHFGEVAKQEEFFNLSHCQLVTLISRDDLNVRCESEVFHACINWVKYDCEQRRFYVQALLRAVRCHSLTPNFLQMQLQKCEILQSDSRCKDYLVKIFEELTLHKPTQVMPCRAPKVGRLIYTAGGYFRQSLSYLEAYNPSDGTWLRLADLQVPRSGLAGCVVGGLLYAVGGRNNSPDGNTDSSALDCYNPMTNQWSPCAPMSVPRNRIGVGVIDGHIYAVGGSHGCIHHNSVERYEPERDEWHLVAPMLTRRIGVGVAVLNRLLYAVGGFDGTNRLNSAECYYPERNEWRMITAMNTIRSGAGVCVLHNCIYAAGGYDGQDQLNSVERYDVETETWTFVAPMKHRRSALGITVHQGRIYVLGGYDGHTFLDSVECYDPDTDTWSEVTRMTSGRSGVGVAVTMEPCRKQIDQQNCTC
miR-122 sensor = miR-122 inhibition in Huh7 cells. Huh7 miR-122 Renilla luciferase sensor, 48 h; neutral wells = 0, positive control = 100. activation (reporter increase), % at 12.5 µM. 340,000 compounds, 0.3% hits;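 active means mean replicate activation score at least 90 and every replicate individually at or above 90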;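 further: higher luciferase means less miR-122 activity so hits act as miR-122 inhibitors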
CAL PDZ FP-2 = inhibitors of human CAL PDZ peptide binding. Q9HD26. purified CAL PDZ, TMR-peptide fluorescence polarization, 1 h. inhibition, % at 20 µM. 330,000 compounds, 0.02% hits. AID 504414;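 active means highest replicate inhibition of at least 40%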;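 further: plate controls were DMSO neutral control wells for no effect and unlabeled competitor peptide control wells for full effect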
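System: purified tagged CAL PDZ domain construct (CerCALP). Schedule: 1 h incubation at room temperature before polarization reading. Medium: 25 mM sodium phosphate pH 7.4, 150 mM NaCl, TCEP, IgG, Thesit. Read-out: percent inhibition from loss of millipolarization. Measured by: FP readout, S and P plane fluorescence. Probe or stimulus: fluorescent TMR peptide probe.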
C-LANA FP = blocks KSHV LANA C-terminal domain binding to DNA; MBP-C-LANA/FAM-LBS DNA binding, fluorescence polarization; inhibition, % at 9 µM; 340,000 compounds, 0.078% hits; AID 504423;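 active means highest replicate inhibition at or above 60% at 9 µM, even if other replicates fall short; inactive means all replicates below 60% inhibition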;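 further: 0% = neutral control wells and 100% = 4 µM acridine orange control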
Numbers without * were called inactive; x = not tested or not shown; + = active, no number; [ ] = dose if it differs, or a comment.

SMILES | CAL PDZ FP-1 | Keap1 Nrf2 FP | miR-122 sensor | CAL PDZ FP-2 | C-LANA FP
COc1ccc(NC(=O)N(C)C[C@@H]2Oc3ccc(N(C)C)cc3CC(=O)N([C@@H](C)CO)C[C@H]2C)cc1 | x | x | -1.0[16.7 µM] | x | x
COc1ccc(S(=O)(=O)N(C)C[C@H]2Oc3cc(C4=CCCC4)ccc3S(=O)(=O)N([C@@H](C)CO)C[C@H]2C)cc1 | x | x | 46.1[16.7 µM] | x | x
C[C@@H]1CN([C@H](C)CO)C(=O)c2cc(-c3ccc(C(=O)N(C)C)cc3)cnc2O[C@@H]1CN(C)C(=O)c1ccncc1 | x | x | 0.3[16.7 µM] | x | x
CCOc1ccc(S(=O)(=O)N2CCNC(=O)C2)cc1 | 15.4 | -6.2 | 8.3 | 0.1 | -1.4
Cc1ccc(NC(=O)CN2C(=O)S/C(=C\c3ccccn3)C2=O)cc1 | 84.6* | -4.1 | x | -0.9 | 0.3
Cc1nc(NC(=O)C2CC2)sc1C(=O)Nc1ccccc1 | x | -0.6 | -8.5 | -0.9 | 0.4
COc1cccc(/C=N/NC(=O)c2cnccn2)c1O | 90.4* | -2.3 | -13.8 | -2.2 | 0.9
COc1ccc(C(=O)/C=C/c2ccc(N(C)C)cc2)c(OC)c1 | x | -59.9 | 212.5* | 0.5 | -8.1
CCc1ccc(-c2cc(C)no2)cc1S(=O)(=O)NCCc1ccc(OC)c(OC)c1 | 0.0 | -3.3 | 131.5* | -1.8 | 0.5
Cc1ccc(S(=O)(=O)N(C)C[C@@H]2Oc3ccc(NC(=O)Nc4ccc5c(c4)OCO5)cc3CC(=O)N([C@H](C)CO)C[C@@H]2C)cc1 | x | x | 85.4[16.7 µM] | x | x
COc1cccc(-c2cc(C(=O)NCc3ccco3)c3ccccc3n2)c1 | -0.5 | 2.8 | 1.8 | -3.6 | 1.3
CC(C)CCn1c(N2CCC(C(N)=O)CC2)nc2c1c(=O)[nH]c(=O)n2C | 41.8* | -3.9 | 5.1 | x | 0.4
CC(C)c1ccc(S(=O)(=O)c2nnn3c2nc(N2CCCCC2)c2ccccc23)cc1 | -5.6 | -0.7 | x | -0.3 | -1.0
COc1ccc(NC(=O)Nc2ccc(C(C)C)cc2)cc1 | -3.3 | -2.6 | x | -0.6 | 2.3
O=C(NNC(=O)c1cccc(C(F)(F)F)c1)c1ccc(-n2cnnn2)cc1 | 92.2* | 4.1 | 0.9 | 0.0 | 0.6
COCCCn1c(=NC(C)=O)c(C#N)cc2c(=O)n3cccc(C)c3nc21 | x | x | -1.3 | x | x
O=C(C[C@H]1CC[C@H](NC(=O)C2CC2)[C@H](CO)O1)NCCCN1CCOCC1 | x | x | 6.1[16.7 µM] | x | x
O=C(CCC(=O)Nc1ccc(Br)cc1)N/N=C/c1ccccc1O | + | 0.6 | -3.2 | -1.9 | 0.1
Cc1ccc(S(=O)(=O)N2CCC(C(=O)OCC(=O)NCc3cccc(Cl)c3)CC2)cc1C | -1.1 | -5.5 | -5.0 | -2.0 | 2.6
CCOCCCNC(=O)c1ccc(OC(C)=O)cc1 | 36.5* | 0.1 | -3.4 | -1.2 | -1.0
CCCCC(=O)Nc1nn(CC(C)C)c2nc3ccccc3cc12 | 30.4* | -8.6 | 6.6 | 0.7 | 0.6
CC(C)(C)c1ccc(C(=O)NNC(=O)c2cccc(-n3cnnn3)c2)cc1 | x | 3.5 | -10.4 | -0.5 | -0.3
Cc1noc(C)c1NC(=O)Nc1ccc2c(c1)CC(=O)N([C@@H](C)CO)C[C@H](C)[C@@H](CN(C)S(C)(=O)=O)O2 | x | x | 4.9[16.7 µM] | x | x
C[C@@H]1CN([C@H](C)CO)C(=O)c2cc(NC(=O)Nc3ccc4c(c3)OCO4)ccc2O[C@@H](C)CCCCO[C@H]1CN(C)Cc1ccccc1 | x | x | 3.6[16.7 µM] | x | x
N#C/C(=C\c1ccc(O)cc1)C(=O)N1CCCC1 | -6.3 | -3.6 | -2.8 | -1.8 | -0.9
SMILES | CAL PDZ FP-1 | Keap1 Nrf2 FP | miR-122 sensor | CAL PDZ FP-2 | C-LANA FP
Cc1nn(C)c(=O)c(N)c1-c1cc(-c2ccc(Cl)c(Cl)c2)n[nH]1 | x | x | -6.4 | x | x
Cc1noc(C)c1COc1cccc(C(=O)OC(C)C#N)c1 (configuration not stated) | 73.4* | -2.5 | x | -0.8 | 1.4
Cc1cccc(/C=N/NC(=O)c2cc(C)nc3ccccc23)n1 | 150.8* | -1.7 | 3.3 | -0.6 | -1.2
O=C(Nc1cccc(S(=O)(=O)N2CCOCC2)c1)c1ccccn1 | 75.3* | 1.7 | x | 0.6 | 3.1
CCN1CCc2c(sc(NC(=O)C3CCCCC3)c2C(=O)OC)C1 | -3.0 | 0.6 | x | -1.4 | -1.6
CCOC(=O)Nc1ccc(C(=O)/C=C/c2ccccc2)cc1 | 79.4* | -4.4 | 15.2 | -1.2 | -1.3
COc1ccc(CCNC(=O)Cc2ccsc2)cc1 | 37.0* | 4.3 | -3.0 | -2.0 | 0.0
C[C@@H]1CN([C@H](C)CO)C(=O)c2cc(C#CCc3ccccc3)cnc2O[C@H]1CN(C)Cc1cccnc1 | x | x | -2.0[16.7 µM] | x | x
O=C(O)C[C@H]1C[C@@H]2c3cc(NC(=O)C4CCOCC4)ccc3O[C@@H]2[C@@H](CO)O1 | x | x | -2.4[16.7 µM] | x | x
C[C@H]1CN([C@@H](C)CO)C(=O)Cc2cc(NS(=O)(=O)c3cn(C)cn3)ccc2O[C@@H]1CN(C)CC1CCCCC1 | x | x | 1.0[16.7 µM] | x | x
Cc1ccc(C2CC(c3cccs3)=NN2S(=O)(=O)c2ccc(C)cc2)cc1 (configuration not stated) | -3.6 | -6.5 | 98.1* | -2.5 | -1.1
C[C@@H]1CCCCO[C@@H](CN(C)S(=O)(=O)c2cn(C)cn2)[C@@H](C)CN([C@H](C)CO)C(=O)c2cc(NC(=O)Nc3ccccc3)ccc2O1 | x | x | 9.2[16.7 µM] | x | x
CN(C)C(=O)CN1c2cccc3cccc(c23)S1(=O)=O | 30.9* | -2.2 | -7.6 | -0.7 | -2.1
COc1cccc(NC(=O)CCS(=O)(=O)c2cccs2)c1 | 72.0* | 1.6 | -4.3 | -1.5 | -0.8
CC(=O)c1cccc(NC(=O)c2cccc3ccccc23)c1 | 52.3* | 1.3 | 2.4 | -1.1 | -2.1
CCCCN(CC)CCCNC(=O)c1cn(CC(C)C)c(=O)c2c1c1ccccc1n2C | -0.7 | -2.0 | -7.2 | 1.0 | 2.3
CN(C)C(=O)C[C@H]1C=C[C@@H](NC(=O)NC2CCCCC2)[C@@H](CO)O1 | x | x | -8.0[16.7 µM] | x | x
Cc1ccc(S(=O)(=O)Nc2cccc3cccnc23)c([N+](=O)[O-])c1 | -0.7 | -0.9 | 99.6* | -2.5 | 2.1
Cc1nn(C)c(C)c1C(C)NC(=O)c1cc(COc2ccc(F)c(F)c2)on1 (configuration not stated) | 40.2* | 1.9 | -1.6 | -0.5 | -0.5
Cc1cc(C)nc(S/C=C/C(=O)c2ccccc2F)n1 | 80.1* | 1.2 | x | -0.2 | 2.8
CNC(=S)Nc1ccc(N2CCCC2)c(S(=O)(=O)Nc2ccc(OC)cc2)c1 | -3.1 | -3.0 | 109.0* | 1.2 | 20.3
CC(C)CC(CO)NS(=O)(=O)c1cccc(Cl)c1F (configuration not stated) | -3.0 | -5.3 | -13.7 | -0.5 | 0.6
COc1ccc(OC)c(S(=O)(=O)NC2CC2)c1 | 3.2 | 0.8 | 7.2 | 0.8 | -0.5
Cc1ccc(C)c(S(=O)(=O)Nc2cc3c4c(c2)CCC(=O)N4CCC3)c1 | x | 0.7 | 217.9* | -1.1 | 0.0
O=S(=O)(NC1CCCCC1)c1cccc(-c2nnc(-c3ccccc3)o2)c1 | -5.5 | -3.4 | 100.4* | -1.7 | -0.5
